Data set [1] in a line: melting temperature; fluorescence melt of hairpins on a sequencing array, two-state fit, raised by 9.35 °C to match UV melts. Conditions: sodium 0.088 M. A digest of the protocol: (§1)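 Folding enthalpy and melting temperature were estimated with bootstrapped two-state fits and combined across four replicates by inverse-variance weighting, with fitted temperatures raised by 9.35 °C to match UV melts. The data were Cy3 fluorescence of library hairpins, with annealed Cy3 and quencher oligos, on a sequenced MiSeq flow cell in 50 mM Na-HEPES pH 8.0, 25 mM NaCl, imaged in 2.5 °C steps up to 60 °C and normalised to pre-quench Cy3 and control constructs.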

The nature of data set [2]: folding enthalpy; higher = less favourable; fluorescence melt of hairpins on a sequencing array, two-state fit. Conditions: sodium 0.088 M. In outline: as §1

Consider 37 sequences from the array DNA melting data of Ke et al. (doi:10.1101/2024.01.08.574731).

As for GTGACCGAAAGGTAACAC ((((((....)))..))), the Tm in data set [1] was determined as 47.1 °C. Moreover, the folding enthalpy in data set [2] is -16.9 kcal/mol.
As for GTGACCGAAAGGTGCAC ((((((....))).))), the Tm in data set [1] was 49.4 °C. Moreover, in data set [2], the folding enthalpy was -19.9 kcal/mol.
As for GTGACGGAAACGTCAC ((((((....)))))), the Tm in data set [1] was 68.7 °C. Besides, in data set [2], the folding enthalpy is -32.9 kcal/mol.
With GTGACTCCGAAAGGACAC (((..(((....)))))), in data set [1], the Tm is 35.4 °C. Besides, the folding enthalpy in data set [2] was -9.23 kcal/mol.
Taken in the same sequence, the figures for GTGACTCGAAAGAGCCAC (((.(((....))).))) were 54.5 °C and -38.2 kcal/mol.
For the sequence GTGACTGAAAAGTCAC ((((((....)))))), in data set [1], the Tm came to 61 °C. Besides, the folding enthalpy in data set [2] is -37.6 kcal/mol.
In the case of GTGAGACGAAAGTCCAC (((.(((....)))))), the Tm in data set [1] worked out at 53.8 °C. Further, in data set [2], the folding enthalpy is -22.8 kcal/mol.
Taken in the same sequence, the figures for GTGAGAGGAAACTCTTGC (..((((....))))..) were 29.4 °C and -20.3 kcal/mol.
Take GTGAGCGGAAACGCTTAC ((.((((....)))).)): in data set [1], the Tm was 51.6 °C. In addition, the folding enthalpy in data set [2] is -27.1 kcal/mol.
Regarding GTGAGCGGAAACGTTCGC (.((.((....)).)).), the Tm in data set [1] is 43.9 °C. Also, the folding enthalpy in data set [2] was -27.8 kcal/mol.
Consider GTGAGGGGAAACCCCCAC (((.(((....))).))), for which, in data set [1], the Tm was 49.2 °C. Moreover, the folding enthalpy in data set [2] was -31.5 kcal/mol.
Taken in the same sequence, the figures for GTGAGGGGAAACCTTCAC ((((.((....)).)))) were 46 °C and -28.8 kcal/mol.
In the case of GTGAGTCGAAAGACACAC (((.(((....))).))), the Tm in data set [1] was found to be 53.8 °C. In addition, the folding enthalpy in data set [2] was -43.2 kcal/mol.
The matching figures for GTGAGTCGAAAGACGCAC (((.(((....))).))): 60 °C and -34.4 kcal/mol.
The matching figures for GTGAGTGGAAACACTCGC (.(((((....))))).): 54.9 °C and -33.1 kcal/mol.
On to GTGAGTGGAAACGCTCAC (((((.(....).))))), for which the Tm in data set [1] was 53.7 °C. For the same sequence, the folding enthalpy in data set [2] was -42.5 kcal/mol.
On to GTGAGTTCGAAAGAACAC (((..(((....)))))), for which the Tm in data set [1] was 44.6 °C. Also, the folding enthalpy in data set [2] was -15.4 kcal/mol.
Taken in the same sequence, the figures for GTGATACCGAAAGGTCAC (((..(((....)))))) were 41.9 °C and -19.5 kcal/mol.
Consider GTGATACGAAAGTAACAC (((.(((....))).))), for which the Tm in data set [1] was found to be 47.6 °C. Moreover, the folding enthalpy in data set [2] was -34.1 kcal/mol.
GTGATACGAAAGTAGCAC (((.(((....))).))): the Tm in data set [1] amounted to 58.6 °C. Further, in data set [2], the folding enthalpy was -48.7 kcal/mol.
Taken in the same sequence, the figures for GTGATAGAAATATCAC ((((((....)))))) were 46.5 °C and -32.9 kcal/mol.
Turning to GTGATAGGAAACTATCAC (((((((....))))))), the Tm in data set [1] is 56.1 °C. In addition, the folding enthalpy in data set [2] is -42.8 kcal/mol.
Turning to GTGATCCGAAAGGACCAC (((.(((....))).))), the Tm in data set [1] was 51.8 °C. Also, the folding enthalpy in data set [2] was -34.6 kcal/mol.
GTGATCGAAAGATACCAC ((((((....)))..))): the Tm in data set [1] worked out at 26.6 °C. For the same sequence, the folding enthalpy in data set [2] is -10.5 kcal/mol.
The matching figures for GTGATCGAAAGATGTCAC ((((((....)))..))): 29.9 °C and -13.7 kcal/mol.
Regarding GTGATCGAAAGATTGCAC ((((((....)))..))), in data set [1], the Tm is 30.4 °C. Besides, the folding enthalpy in data set [2] is -14.5 kcal/mol.
In the case of GTGATCGGAAACGGTCAC ((((.((....)).)))), the Tm in data set [1] amounted to 55 °C. Further, the folding enthalpy in data set [2] is -42.8 kcal/mol.
The matching figures for GTGATCGGAAACGGTTAC ((.(.((....)).).)): 31.9 °C and -29.9 kcal/mol.
Taken in the same sequence, the figures for GTGATCTCGAAAGAGCAC (((..(((....)))))) were 45.5 °C and -25.7 kcal/mol.
As for GTGATGAAAATCAC (((((....))))), in data set [1], the Tm worked out at 49.6 °C. Further, the folding enthalpy in data set [2] was -22.8 kcal/mol.
For the sequence GTGATGGGAAACCATTAC ((.((((....)))).)), in data set [1], the Tm was 43.5 °C. Besides, in data set [2], the folding enthalpy was -31.1 kcal/mol.
With GTGATGGGAAACTATCGC (.(((.(....).))).), the Tm in data set [1] came to 35.2 °C. Also, in data set [2], the folding enthalpy was -23.4 kcal/mol.
Taken in the same sequence, the figures for GTGATGTCGAAAGACCAC (((..(((....)))))) were 40.4 °C and -15 kcal/mol.
As for GTGATTACGAAAGTACAC (((..(((....)))))), the Tm in data set [1] stood at 27.8 °C. In addition, the folding enthalpy in data set [2] is -10.1 kcal/mol.
For the sequence GTGATTCGAAAGAACAC (((.(((....)))))), the Tm in data set [1] turned out to be 40.9 °C. Moreover, in data set [2], the folding enthalpy was -24.8 kcal/mol.
Consider GTGATTCGAAAGAAGCAC (((.(((....))).))), for which the Tm in data set [1] was 56.5 °C. Besides, in data set [2], the folding enthalpy was -43.9 kcal/mol.
Taken in the same sequence, the figures for GTGCAAGGAAACTTGCGC (.(((((....))))).) were 59.1 °C and -27.6 kcal/mol.
